Reference: ChEMBL document CHEMBL5356951, “Semisynthetic polymyxins with potent antibacterial activity and reduced kidney cell toxicity” (RSC Med Chem, 2023)
Values after ≈ are worked out from the molar mass of the structure shown.

Tests used:
Format in all cases: functional
Acinetobacter baumannii [1] = assay: Antibacterial activity against Acinetobacter baumannii 2018-006 assessed as bacterial growth inhibition by broth microdilution assay
Outline: (§1)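 Broth microdilution MIC. Strains grown overnight on blood agar at 37 °C, colonies suspended in TSB and grown to OD600 0.5. Compounds dissolved in DMSO (6.4 mg mL−1 stock), diluted serially in CAMHB (12.5 μg mL−1 Mg2+, 20 μg mL−1 Ca2+) on polypropylene plates. Final inoculum 10^6 CFU mL−1, 37 °C under gas-permeable membrane. MIC is the lowest concentration with no visible growth, consistent across at least triplicate experiments.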

Escherichia coli [2] = assay: Antibacterial activity against multidrug-resistant Escherichia coli NCTC 13846 assessed as bacterial growth inhibition by broth microdilution assay; outline: as §1
Pseudomonas aeruginosa [3] = assay: Antibacterial activity against Pseudomonas aeruginosa NRZ 08418 assessed as bacterial growth inhibition by broth microdilution assay
Outline: (§2)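 Broth microdilution. Bacteria from glycerol stocks were grown overnight on blood agar at 37 °C, then colonies were suspended in TSB and grown to OD600 0.5. Compounds were dissolved in DMSO at 6.4 mg mL−1 (stock) and serially diluted in CAMHB (Mg2+ 12.5, Ca2+ 20 μg mL−1) in polypropylene plates. Inoculum was 10^6 CFU mL−1 final, incubated at 37 °C. MIC = lowest concentration without visible growth; values consistent across at least triplicate experiments.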

Klebsiella pneumoniae [4] = assay: Antibacterial activity against Klebsiella pneumoniae ATCC 13883 assessed as bacterial growth inhibition by broth microdilution assay; outline: as §2
Klebsiella pneumoniae [5] = assay: Antibacterial activity against Klebsiella pneumoniae JS-123 assessed as bacterial growth inhibition by broth microdilution assay; outline: as §2
Pseudomonas aeruginosa [6] = assay: Antibacterial activity against Pseudomonas aeruginosa NRZ 03961 assessed as bacterial growth inhibition by broth microdilution assay; outline: as §2
Acinetobacter baumannii [7] = assay: Antibacterial activity against multidrug-resistant Acinetobacter baumannii assessed as bacterial growth inhibition by broth microdilution assay; outline: as §1
Acinetobacter baumannii [8] = assay: Antibacterial activity against Acinetobacter baumannii ATCC 17978 assessed as bacterial growth inhibition by broth microdilution assay; outline: as §1
Acinetobacter baumannii [9] = assay: Antibacterial activity against Acinetobacter baumannii ATCC 19606 assessed as bacterial growth inhibition by broth microdilution assay; outline: as §1
Klebsiella pneumoniae [10] = assay: Antibacterial activity against Klebsiella pneumoniae NCTC 13443 assessed as bacterial growth inhibition by broth microdilution assay; outline: as §2
Escherichia coli [11] = assay: Antibacterial activity against Escherichia coli ATCC 25922 assessed as bacterial growth inhibition by broth microdilution assay; outline: as §2
Pseudomonas aeruginosa [12] = assay: Antibacterial activity against Pseudomonas aeruginosa ATCC 27853 assessed as bacterial growth inhibition by broth microdilution assay; outline: as §2
Escherichia coli [13] = assay: Antibacterial activity against Escherichia coli 1313 assessed as bacterial growth inhibition by broth microdilution assay; outline: as §2

SMILES	MIC (Acinetobacter baumannii [1]) [µg/mL]	MIC (Escherichia coli [2]) [µg/mL]	MIC (Pseudomonas aeruginosa [3]) [µg/mL]	MIC (Klebsiella pneumoniae [4]) [µg/mL]	MIC (Klebsiella pneumoniae [5]) [µg/mL]	MIC (Pseudomonas aeruginosa [6]) [µg/mL]	MIC (Acinetobacter baumannii [7]) [µg/mL]	MIC (Acinetobacter baumannii [8]) [µg/mL]	MIC (Acinetobacter baumannii [9]) [µg/mL]	MIC (Klebsiella pneumoniae [10]) [µg/mL]	MIC (Escherichia coli [11]) [µg/mL]	MIC (Pseudomonas aeruginosa [12]) [µg/mL]	MIC (Escherichia coli [13]) [µg/mL]
CC(C)CCSSC[C@@H](N)C(=O)N[C@H](C(=O)NCC(=O)N[C@H]1CCNC(=O)[C@H]([C@@H](C)O)NC(=O)[C@H](CCN)NC(=O)[C@H](CCN)NC(=O)[C@H](CC(C)C)NC(=O)[C@@H](Cc2ccccc2)NC(=O)[C@H](CCN)NC1=O)[C@@H](C)O	0.5 (≈ 0.444 µM)	16 (≈ 14.2 µM)	4 (≈ 3.55 µM)	0.5 (≈ 0.444 µM)	0.5 (≈ 0.444 µM)	4 (≈ 3.55 µM)	0.5 (≈ 0.444 µM)	0.5 (≈ 0.444 µM)	0.5 (≈ 0.444 µM)	0.5 (≈ 0.444 µM)	2 (≈ 1.78 µM)	4 (≈ 3.55 µM)	0.25 (≈ 0.222 µM)
CC(C)C[C@@H]1NC(=O)[C@@H](Cc2ccccc2)NC(=O)[C@H](CCN)NC(=O)[C@@H](NC(=O)[C@@H](CCN)NC(=O)[C@@H](NC(=O)[C@H](N)CSSCCC2CCCCC2)[C@@H](C)O)CCNC(=O)[C@H]([C@@H](C)O)NC(=O)[C@H](CCN)NC(=O)[C@H](CCN)NC1=O	0.5 (≈ 0.414 µM)	4 (≈ 3.31 µM)	2 (≈ 1.65 µM)	1 (≈ 0.827 µM)	1 (≈ 0.827 µM)	2 (≈ 1.65 µM)	1 (≈ 0.827 µM)	1 (≈ 0.827 µM)	0.5 (≈ 0.414 µM)	1 (≈ 0.827 µM)	2 (≈ 1.65 µM)	2 (≈ 1.65 µM)	0.5 (≈ 0.414 µM)
CC(C)C[C@@H]1NC(=O)[C@@H](Cc2ccccc2)NC(=O)[C@H](CCN)NC(=O)[C@@H](NC(=O)[C@H](CN)NC(=O)[C@@H](NC(=O)[C@H](N)CSSCc2cccc(Cl)c2)[C@@H](C)O)CCNC(=O)[C@H]([C@@H](C)O)NC(=O)[C@H](CCN)NC(=O)[C@H](CCN)NC1=O	2 (≈ 1.65 µM)	2 (≈ 1.65 µM)	2 (≈ 1.65 µM)	0.5 (≈ 0.414 µM)	0.5 (≈ 0.414 µM)	2 (≈ 1.65 µM)	8 (≈ 6.62 µM)	≤ 0.25	0.5 (≈ 0.414 µM)	2 (≈ 1.65 µM)	2 (≈ 1.65 µM)	4 (≈ 3.31 µM)	≤ 0.125
CC(C)CCSSC[C@@H](N)C(=O)N[C@H](C(=O)N[C@H](CCN)C(=O)N[C@H]1CCNC(=O)[C@H]([C@@H](C)O)NC(=O)[C@H](CCN)NC(=O)[C@H](CCN)NC(=O)[C@H](CC(C)C)NC(=O)[C@@H](Cc2ccccc2)NC(=O)[C@H](CCN)NC1=O)[C@@H](C)O	0.25 (≈ 0.214 µM)	8 (≈ 6.85 µM)	2 (≈ 1.71 µM)	0.5 (≈ 0.428 µM)	0.25 (≈ 0.214 µM)	2 (≈ 1.71 µM)	0.5 (≈ 0.428 µM)	0.25 (≈ 0.214 µM)	0.25 (≈ 0.214 µM)	0.5 (≈ 0.428 µM)	2 (≈ 1.71 µM)	1 (≈ 0.856 µM)	0.25 (≈ 0.214 µM)
CC(C)C[C@@H]1NC(=O)[C@@H](Cc2ccccc2)NC(=O)[C@H](CCN)NC(=O)[C@@H](NC(=O)[C@@H](CN)NC(=O)[C@@H](NC(=O)[C@H](N)CSSCc2cccc(Cl)c2)[C@@H](C)O)CCNC(=O)[C@H]([C@@H](C)O)NC(=O)[C@H](CCN)NC(=O)[C@H](CCN)NC1=O	0.5 (≈ 0.414 µM)	16 (≈ 13.2 µM)	0.5 (≈ 0.414 µM)	0.5 (≈ 0.414 µM)	2 (≈ 1.65 µM)	2 (≈ 1.65 µM)	0.5 (≈ 0.414 µM)	0.5 (≈ 0.414 µM)	0.5 (≈ 0.414 µM)	8 (≈ 6.62 µM)	2 (≈ 1.65 µM)	1 (≈ 0.827 µM)	0.5 (≈ 0.414 µM)
CC(C)C[C@@H]1NC(=O)[C@@H](Cc2ccccc2)NC(=O)[C@H](CCN)NC(=O)[C@@H](NC(=O)CNC(=O)[C@@H](NC(=O)[C@H](N)CSSCc2cccc(Cl)c2)[C@@H](C)O)CCNC(=O)[C@H]([C@@H](C)O)NC(=O)[C@H](CCN)NC(=O)[C@H](CCN)NC1=O	1 (≈ 0.848 µM)	8 (≈ 6.78 µM)	4 (≈ 3.39 µM)	1 (≈ 0.848 µM)	0.5 (≈ 0.424 µM)	4 (≈ 3.39 µM)	1 (≈ 0.848 µM)	1 (≈ 0.848 µM)	1 (≈ 0.848 µM)	0.5 (≈ 0.424 µM)	2 (≈ 1.7 µM)	4 (≈ 3.39 µM)	0.25 (≈ 0.212 µM)
CC(C)CCSSC[C@@H](N)C(=O)N[C@H](C(=O)N[C@H](CN)C(=O)N[C@H]1CCNC(=O)[C@H]([C@@H](C)O)NC(=O)[C@H](CCN)NC(=O)[C@H](CCN)NC(=O)[C@H](CC(C)C)NC(=O)[C@@H](Cc2ccccc2)NC(=O)[C@H](CCN)NC1=O)[C@@H](C)O	0.25 (≈ 0.217 µM)	8 (≈ 6.93 µM)	4 (≈ 3.46 µM)	0.5 (≈ 0.433 µM)	0.5 (≈ 0.433 µM)	2 (≈ 1.73 µM)	0.25 (≈ 0.217 µM)	0.25 (≈ 0.217 µM)	0.25 (≈ 0.217 µM)	0.5 (≈ 0.433 µM)	2 (≈ 1.73 µM)	1 (≈ 0.866 µM)	0.5 (≈ 0.433 µM)
